High-throughput results as filed in PubChem BioAssay.
TAAR1 ag – agonists of human TAAR1; Q96RJ0; CHO RD-HGA16 TAAR1, Fluo-8 calcium fluorescence; vehicle wells 0%, saturating PEA agonist 100%; activation, % at 3 µM; 360,000 tested, 0.99% active; AID 624467;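 active = activation above the mean activation of all test compounds in the run plus 3 SD, cut at about 38% in these data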
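System: CHO-derived RD-HGA16 cells with stable Gα16 and human TAAR1 / Times: 17-24 h plating, Fluo-8 75 min 37 °C, 30 min RT / Technique: calcium-sensitive Fluo-8 signal, excitation 470-495, emission 515-575 nm / Measure: % activation relative to PEA EC100 response / Benchmarks: DMSO and PEA EC100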
CHO parental Ca – counter-screen for OX1R antagonists: effect in parental CHO cells; parental CHO-K1, ATP-induced calcium, Fluo-8 fluorescence; inhibition, % at 5.6 µM; 330,000 tested, 0.63% active; AID 463079;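 active = inhibition above that plate's mean sample inhibition plus 3 SD, cut at about 26% in these data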;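 also: 0% = ATP-challenged DMSO wells and 100% = DMSO wells without ATP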
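Measured by: calcium-sensitive Fluo-8 fluorescence / Test system: CHO parental line / Controls: ATP-challenged DMSO wells low, unchallenged DMSO wells high / Measure: % inhibition / Compound: single nominal dose of 5.6 µM per compound / Replicates: single well per compound, no replicates / Reagent: ATP as calcium-mobilizing challenge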
OX1R antag-1 – OX1R (human) antagonism | 330,000 tested, 1.8% active | inhibition, % at 6.6 µM | OX1R-expressing cells, FRET antagonist read-out; in the data active = inhibition mostly above about 38%, no sharp cut-off; inactive = mostly below about 40%;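 also: 0% = agonist challenge alone and 100% = reference antagonist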
OX1R antag-2 – blocks the human orexin 1 receptor; O43613; CHO/OX1R cells, Fluo-8 calcium fluorescence, orexin A; inhibition, % at 5 µM; 330,000 tested, 0.43% active; AID 434989;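 active = inhibition above its plate's threshold, mean inhibition of all tested compounds on the plate plus 3 SD, cut at about 37% in these data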;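 also: 0% = orexin A challenge wells and 100% = SB-334867-A antagonist wells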
GPR7 antagonist – human neuropeptides B/W receptor 1 antagonism. GPR7-expressing cells, fluorescence antagonist assay. inhibition, % at 4.4 µM. 290,000 tested, 1.1% active. AID 1861; in the data active = inhibition above about 16%, passing the limit was not always enough;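 also: cells stimulated with the agonist NPW; 0% = agonist with vehicle and 100% = vehicle without agonist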
Target sequence (P48145 whole entry, looked up): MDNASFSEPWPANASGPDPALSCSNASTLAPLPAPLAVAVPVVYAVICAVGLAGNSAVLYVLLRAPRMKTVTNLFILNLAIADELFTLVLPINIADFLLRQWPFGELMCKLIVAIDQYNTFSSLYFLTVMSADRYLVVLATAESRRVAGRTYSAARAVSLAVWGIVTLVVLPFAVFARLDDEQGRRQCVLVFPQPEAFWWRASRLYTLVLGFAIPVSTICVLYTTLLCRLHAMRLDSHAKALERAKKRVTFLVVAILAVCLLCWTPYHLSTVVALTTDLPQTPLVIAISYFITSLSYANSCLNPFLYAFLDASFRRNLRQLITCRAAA
TAAR1 antagonist – antagonists of human TAAR1. 360,000 tested, 1.5% active. inhibition, % at 3 µM. CHO RD-HGA16 TAAR1, Fluo-8 calcium fluorescence, antagonist. Q96RJ0. AID 624466;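 active = inhibition above a per-plate cutoff, the mean inhibition of test compounds on that plate plus 3 SD, cut at about 49% in these data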;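 also: 0% = DMSO plus EC80 beta-PEA response and 100% = DMSO alone without agonist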
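Test system – hTAAR1-expressing CHO RD-HGA16 cells, Gα16-coupled · Also added – β-PEA at EC80 concentration, post-compound challenge · Compound – 3 µM, single point · Incubation – dye loading 75 min at 37 °C, then 30 min room temperature · Measured by – Fluo-8 intracellular calcium dye fluorescence, real-time kinetic reads · Benchmarks – vehicle and agonist controls · Replicates – singlicate, one well per test compound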
OX1R HTRF conf – OX1R (human) antagonism, HTRF confirmed; 1,800 tested, 49% active; OX1R-expressing cells, HTRF antagonist assay; AID 492964; shares compounds with OX1R antag-1; inhibition, % at 6.6 µM; in the data active = inhibition above about 55%;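 also: CHO cells expressing OX1R stimulated with orexin A at about EC80; 0% = agonist challenge alone and 100% = reference antagonist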
CHO-K1 HTRF – counter-screen: parental CHO-K1 HTRF response; shares compounds with OX1R antag-1; parental CHO-K1 cells, HTRF counterscreen; inhibition, % at 6.6 µM; 1,800 tested, 48% active; AID 493232; in the data active = inhibition above about 17%;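 also: 0% = agonist challenge with vehicle and 100% = vehicle alone without agonist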
Active calls of the source: *; . = no result shown. Shown are actives, neighbours in structure and some others; about 4.6% of the full set was active somewhere.

SMILES	TAAR1 ag	CHO parental Ca	OX1R antag-1	OX1R antag-2	GPR7 antagonist	TAAR1 antagonist	OX1R HTRF conf	CHO-K1 HTRF
CC1Cc2ccccc2N1C(=O)c1cccnc1 (stereo not drawn)	5	-7	10	0	-8	20	.	.
O=C(NNc1c2ccccc2nc2ccccc12)c1ccc(O)cc1O	15	-11	102*	0	-1	61*	84*	20*
COc1ccc(CCC(C)NCc2ccc(Cl)c(Cl)c2)cc1 (stereo not drawn)	21	2	7	-20	14	1	.	.
CCOC(=O)c1nnn(-c2ccc([N+](=O)[O-])cc2)c1C	2	2	111*	-7	-12	-21	42	54*
CCOC(=O)c1c(N)n(CCOC(=O)c2cccs2)c2nc3ccccc3nc12	11	-11	78*	-3	24	21	56*	7
O=C1NC(=O)C2(CCCc3ccc(N(CCO)CCO)cc32)N1 (stereo not drawn)	0	.	.	.	.	5	.	.
CCCCn1c(N)c(N(CC)C(=O)c2ccc3c(c2)S(=O)(=O)c2ccccc2C3=O)c(=O)[nH]c1=O	4	-2	85*	-3	-15	-14	23	18*
NC(COCc1ccccc1)c1csc(Nc2ccc(C(F)(F)F)cn2)n1 (stereo not drawn)	36	.	.	.	.	3	.	.
COc1cccc(CNc2ccc(S(=O)(=O)N3CCCC3)cn2)c1	3	-19	4	-30	.	-16	.	.
CSc1nc2ccc(NC(=O)c3cc4ccccc4o3)cc2s1	0	-14	84*	9	-13	0	91*	13
CCOC(=O)N1CCC(=NNC(N)=O)C1	0	.	.	.	.	-4	.	.
O=S1(=O)C=C[C@@H](CO)N1Cc1ccc(Br)cc1	1	.	.	.	.	-12	.	.
O=C(Nc1ccc(S(=O)(=O)N2CCOCC2)cc1)c1ccc([N+](=O)[O-])o1	6	-6	63	4	6	-20	.	.
C=CC[C@H](CC(=O)NCCO)C(=O)NC[C@@H](OC(=O)[C@@H](CC=C)Cc1ccc(F)cc1)c1ccccc1	10	-21	9	-14	.	25	.	.
O=C1c2cccc3cccc(c23)C(=O)N1c1ccccn1	3	-12	99*	-12	4	-3	61*	60*
O=C(c1cc([N+](=O)[O-])cc([N+](=O)[O-])c1)N1CCOCC1	4	3	111*	-2	-5	15	51	78*
Cc1cccc(NC(=O)CCc2ccc(C)o2)c1	2	-1	36	-32	-6	-23	.	.
Cc1c(N)c(C(C)(C)C)cc(C(C)(C)C)c1[N+](=O)[O-]	16	-22	18	-30	-18	-16	.	.
CCC1=Nc2ccccc2-c2nnc(SC)nc2O1	0	-12	197*	-17	-7	-27	68*	95*
O=C(O)CCCN1C(=O)c2ccc(C(=O)c3cccc([N+](=O)[O-])c3)cc2C1=O	1	-4	86*	-5	-8	-2	40	52*
Cc1c(Nc2cc(N3CCOCC3)c3nonc3c2[N+](=O)[O-])c(=O)n(-c2ccccc2)n1C	.	5	21	-3	2	.	.	.
CCCCN1CCCCC1(C)C(=O)NCc1ccc2c(c1)OCO2 (stereo not drawn)	1	.	.	.	.	-17	.	.
CC(=O)NC(C)(c1ccccc1)c1nc(-c2csc3ccccc23)cs1 (stereo not drawn)	2	.	.	.	.	-7	.	.
COc1ccc(S(=O)(=O)Nc2ccc3c(c2)C(=O)N([C@H](C)CO)C[C@H](C)[C@H](CN(C)C(=O)Nc2ccc(F)cc2)OCCCC[C@@H](C)O3)cc1	2	.	.	.	.	-1	.	.
CC(=O)N1CCn2c3c(c(=O)c4cc(C)ccc42)CCC31 (stereo not drawn)	3	-5	82*	-11	-5	6	29	13
Cn1nnnc1SCc1nnc(-c2ccccc2Br)o1	16	2	3	-15	-11	0	.	.
N/C(=N\OC(=O)Nc1ccccc1)c1ncc([N+](=O)[O-])s1	1	1	127*	-14	-9	-16	51	79*
